We go through six compounds from ChEMBL document CHEMBL1145811, “Synthesis and antibacterial activity of a novel series of acylides: 3-O-(3-pyridyl)acetylerythromycin A derivatives” (J Med Chem, 2003).

Converted amounts (≈) assume the structure as drawn. Where only a bound is given, the exact number is not on record here.

For data set [1], the system named is Haemophilus influenzae. The data set can be described thus: In vitro minimum inhibitory concentration for antibacterial activity against Haemophilus influenzae ATCC 33533 (ampicillin-resistant strain that produces beta-lactamase). The format is functional. The procedure, abridged: (§1)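 Agar dilution MIC determined by the Japan Society of Chemotherapy standard method for aerobic bacteria.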

Data set [2] relates to Haemophilus influenzae. The data set can be described thus: In vitro minimum inhibitory concentration for antibacterial activity against Haemophilus influenzae ATCC 43095 (ampicillin-susceptible strain that does not produce beta-lactamase). The format is functional. In outline: as §1
Data set [3] relates to Mus musculus. The data set can be described thus: Effective dose in vivo, in mouse inoculated intraperitoneally with 1.47*10e3 CFU of erythromycin susceptible strain Streptococcus pneumoniae IID553. The format is functional. As to conditions: ip. In outline:
(§2)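 Mouse protection test: mice were infected intraperitoneally with erythromycin-susceptible S. aureus Smith or S. pneumoniae IID553. Compounds were given orally 1 h after inoculation.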

Data set [4] deals with Mus musculus. As to the kind of experiment: Effective dose in vivo, in mouse inoculated intraperitoneally with 5.80*10e7 CFU of erythromycin susceptible strain Staphylococcus aureus Smith. As to conditions: ip. The data set is classed as functional. The procedure, abridged: as §2
Data set [5] deals with Staphylococcus aureus. The data set can be described thus: In vitro minimum inhibitory concentration for antibacterial activity against erythromycin-susceptible strain Staphylococcus aureus […]. The data set is classed as functional. In outline:
(§3)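 MIC by agar dilution following the Japan Society of Chemotherapy standard method for aerobic bacteria. S. aureus 209P-JC and S. pneumoniae IID553 are erythromycin-susceptible strains.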

Data set [6] deals with Staphylococcus aureus. As to the kind of experiment: In vitro minimum inhibitory concentration for antibacterial activity against Staphylococcus aureus B1 (inducibly MLSb-resistant strain encoded by the erm(C) gene). The data set is classed as functional. The procedure, abridged: as §1
Data set [7] concerns Streptococcus pneumoniae. The data set can be described thus: In vitro minimum inhibitory concentration for antibacterial activity against erythromycin susceptible strain Streptococcus pneumoniae IID553. The format is functional.
Data set [8] concerns Streptococcus pneumoniae. The data set can be described thus: In vitro minimum inhibitory concentration for antibacterial activity against erythromycin-susceptible strain Streptococcus pneumoniae IID553. The format is functional. The procedure, abridged: as §3
For data set [9], the system named is Streptococcus pneumoniae. The data set can be described thus: In vitro minimum inhibitory concentration for antibacterial activity against Streptococcus pneumoniae 210 (efflux-resistant strain encoded by the mef(A) gene). The format is functional. In outline:
as §1

For data set [10], the system named is Streptococcus pneumoniae. The data set can be described thus: In vitro minimum inhibitory concentration for antibacterial activity against Streptococcus pneumoniae 211 (MLSb-resistant strain encoded by the erm(B) gene). The data set is classed as functional. In outline: as §1
Data set [11] relates to Staphylococcus aureus. The data set can be described thus: In vitro minimum inhibitory concentration for antibacterial activity against Staphylococcus aureus SR138 (constitutively MLSb-resistant strain encoded by the erm(A) gene). The format is functional. In outline:
as §1

The subject of data set [12] is Staphylococcus aureus. As to the kind of experiment: In vitro minimum inhibitory concentration for antibacterial activity against erythromycin susceptible strain Staphylococcus aureus Smith. The data set is classed as functional.
A short description of data set [13]: Maximum concentration in the lung of mice following a single oral dose of 10 mg/kg (data represent mean in 3 mice). As to conditions: mouse. The arrangement: dose 10 mg/kg, route oral. The data set is classed as ADME, organism-based. In outline: (§4)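 Mice received a single 10 mg/kg oral dose. Serum and lung were sampled for drug levels. Cmax is in µg/mL and AUC over 0–8 h is in µg·h/mL. Values are the mean of three mice.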

Data set [14] is described as follows: Maximum concentration in the serum of mice following a single oral dose of 10 mg/kg (data represent mean in 3 mice). The data set is classed as ADME, organism-based. Also on record: dose 10 mg/kg, route oral. Particulars: mouse. In outline: as §4
The nature of data set [15]: Area under the curve was determined for the compound from the lung of mice following a single oral dose of 10 mg/kg (data represent mean in 3 mice). The data set is classed as ADME, organism-based. The arrangement: dose 10 mg/kg, route oral. As to conditions: mouse, read-out: AUC 0-8. In outline:
as §4

Data set [16] in a line: Area under the curve was determined for the compound from the serum of mice following a single oral dose of 10 mg/kg (data represent mean in 3 mice). The data set is classed as ADME, organism-based. The arrangement: dose 10 mg/kg, route oral. As to conditions: mouse, read-out: AUC 0-8. In outline: as §4
Data set [17] relates to Mus musculus. As to the kind of experiment: Survival rate of mouse inoculated intraperitoneally with 5.05*10e7 CFU of erythromycin-susceptible strain Streptococcus pneumoniae IID553 after treatment with 0.3 mg of compound. The data set is classed as functional. The procedure, abridged: (§5)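 Mouse protection test: mice were infected intraperitoneally with 5.05 × 10^7 CFU/mouse, then given the macrolide orally 1 h after inoculation. Survival was recorded as the read-out.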

The test system of data set [18] is Mus musculus. The data set can be described thus: Survival rate of mouse inoculated intraperitoneally with 5.05*10e7 CFU of erythromycin-susceptible strain Streptococcus pneumoniae IID553 after treatment with 3 mg of compound. The data set is classed as functional. In outline:
as §5

Take `CC[C@H]1OC(=O)[C@H](C)[C@@H](OC(=O)Cc2cccnc2)[C@H](C)[C@@H](OC2O[C@H](C)C[C@H](N(C)C)[C@H]2O)[C@@](C)(O)C[C@@H](C)/C(=N\O)[C@H](C)[C@H]2OC(=O)O[C@@]21C` (stereo not given in full): the MIC turned out to be 3.13 µg/mL (≈ 4.25 µM) against Haemophilus influenzae [1]; 3.13 µg/mL (≈ 4.25 µM) in the data set with Haemophilus influenzae [2]; 0.39 µg/mL (≈ 0.53 µM) in the data set with Staphylococcus aureus [5]; 0.39 µg/mL (≈ 0.53 µM) in the data set with Staphylococcus aureus [6]; 0.025 µg/mL (≈ 0.034 µM) against Streptococcus pneumoniae [7]; 0.025 µg/mL (≈ 0.034 µM) with Streptococcus pneumoniae [8]. Moreover, the MIC against Streptococcus pneumoniae [9] was 0.1 µg/mL (≈ 0.136 µM); in the data set with Streptococcus pneumoniae [10], above 100 µg/mL; against Staphylococcus aureus [11], above 100 µg/mL; against Staphylococcus aureus [12], 0.2 µg/mL (≈ 0.272 µM). Also, the figures for the ED50 with Mus musculus [3] and in the data set on Mus musculus [4] were 142 mg/kg and 51.6 mg/kg, respectively.

With `CC[C@H]1OC(=O)[C@H](C)[C@@H](OC(=O)Cc2cccnc2)[C@H](C)[C@@H](OC2O[C@H](C)C[C@H](N(C)C)[C@H]2O)[C@@](C)(OC)C[C@@H](C)C(=O)[C@H](C)[C@@H](O)[C@]1(C)O` (stereo not given in full), the MIC stood at 12.5 µg/mL (≈ 17.6 µM) against Haemophilus influenzae [1]; 12.5 µg/mL (≈ 17.6 µM) in the data set with Haemophilus influenzae [2]; 0.78 µg/mL (≈ 1.1 µM) with Staphylococcus aureus [5]; 1.56 µg/mL (≈ 2.2 µM) against Staphylococcus aureus [6]; 0.2 µg/mL (≈ 0.282 µM) against Streptococcus pneumoniae [7]; 0.39 µg/mL (≈ 0.55 µM) in the data set on Streptococcus pneumoniae [8]. Besides, the MIC is 0.39 µg/mL (≈ 0.55 µM) in the data set with Streptococcus pneumoniae [9], above 100 µg/mL against Streptococcus pneumoniae [10], above 100 µg/mL against Staphylococcus aureus [11] and 0.78 µg/mL (≈ 1.1 µM) in the data set on Staphylococcus aureus [12]. Besides, the ED50 (usually the midpoint of the dose-response relation) stood at 40.8 mg/kg in the data set on Mus musculus [3] and 9.57 mg/kg in the data set with Mus musculus [4].

For `CC[C@H]1OC(=O)[C@H](C)[C@@H](OC(=O)Cc2cccc([N+](=O)[O-])c2)[C@H](C)[C@@H](OC2O[C@H](C)C[C@H](N(C)C)[C@H]2O)[C@@](C)(OC)C[C@@H](C)C(=O)[C@H](C)[C@@H](O)[C@]1(C)O` (stereo not given in full), the MIC in the data set on Haemophilus influenzae [1] is 25 µg/mL (≈ 33.2 µM); with Haemophilus influenzae [2], 25 µg/mL (≈ 33.2 µM); against Staphylococcus aureus [5], 0.2 µg/mL (≈ 0.266 µM); against Staphylococcus aureus [6] it was 0.78 µg/mL (≈ 1.04 µM); against Streptococcus pneumoniae [8] it was 0.1 µg/mL (≈ 0.133 µM); against Streptococcus pneumoniae [9], 0.2 µg/mL (≈ 0.266 µM). Moreover, the MIC in the data set with Streptococcus pneumoniae [10] and in the data set on Staphylococcus aureus [11] was above 100 µg/mL in each case.

As to `CC[C@H]1OC(=O)[C@H](C)[C@@H](OC(=O)Cc2cccnc2)[C@H](C)[C@@H](OC2O[C@H](C)C[C@H](N(C)C)[C@H]2O)[C@@](C)(OC)C[C@@H](C)C(=O)[C@H](C)[C@H]2OC(=O)O[C@@]21C` (stereo not given in full), the MIC came out at 3.13 µg/mL (≈ 4.26 µM) in the data set with Haemophilus influenzae [1]; 3.13 µg/mL (≈ 4.26 µM) with Haemophilus influenzae [2]; 0.2 µg/mL (≈ 0.272 µM) in the data set on Staphylococcus aureus [5]; 0.39 µg/mL (≈ 0.531 µM) with Staphylococcus aureus [6]; 0.05 µg/mL (≈ 0.068 µM) in the data set with Streptococcus pneumoniae [7]; 0.05 µg/mL (≈ 0.068 µM) against Streptococcus pneumoniae [8]. Moreover, the MIC in the data set on Streptococcus pneumoniae [9] is 0.2 µg/mL (≈ 0.272 µM); against Streptococcus pneumoniae [10] it was above 100 µg/mL; with Staphylococcus aureus [11], above 100 µg/mL; against Staphylococcus aureus [12], 0.2 µg/mL (≈ 0.272 µM). The ED50 in the data set on Mus musculus [3] was 51.1 mg/kg; in the data set on Mus musculus [4], 17.5 mg/kg.

With `CC[C@H]1OC(=O)[C@H](C)[C@@H](OC(=O)Cc2cccnc2)[C@H](C)[C@@H](OC2O[C@H](C)C[C@H](N(C)C)[C@H]2O)[C@@](C)(OC)C[C@@H](C)C(=O)[C@H](C)[C@H]2NC(=O)O[C@@]21C` (stereo not given in full), the MIC in the data set on Haemophilus influenzae [1] turned out to be 3.13 µg/mL (≈ 4.26 µM); with Haemophilus influenzae [2], 3.13 µg/mL (≈ 4.26 µM); against Staphylococcus aureus [5] it was 0.05 µg/mL (≈ 0.0681 µM); against Staphylococcus aureus [6] it was 0.39 µg/mL (≈ 0.531 µM); against Streptococcus pneumoniae [7], 0.05 µg/mL (≈ 0.0681 µM); against Streptococcus pneumoniae [8], 0.05 µg/mL (≈ 0.0681 µM). Also, the MIC is 0.1 µg/mL (≈ 0.136 µM) with Streptococcus pneumoniae [9], above 100 µg/mL in the data set with Streptococcus pneumoniae [10], above 100 µg/mL against Staphylococcus aureus [11] and 0.2 µg/mL (≈ 0.273 µM) with Staphylococcus aureus [12]. The median effective dose (ED50) is 17.5 mg/kg with Mus musculus [3] and 6.99 mg/kg in the data set with Mus musculus [4].

In the case of `CC[C@H]1OC(=O)[C@H](C)[C@@H](OC(=O)Cc2cccnc2)[C@H](C)[C@@H](OC2O[C@H](C)C[C@H](N(C)C)[C@H]2O)[C@@]2(C)C[C@@H](C)[C@H](OC(=O)O2)[C@H](C)[C@H]2OC(=O)O[C@@]21C` (stereo not given in full), the Cmax (as a rule, the peak of the concentration-time curve) in data set [13] was 1350 ng/mL; in [14] it was 120 ng/mL. Besides, the AUC – broadly, concentration integrated over time – in [15] was found to be 2460 ng·h/mL; in [16] it was 230 ng·h/mL. Besides, the MIC against Haemophilus influenzae [1] stood at 0.78 µg/mL (≈ 1.04 µM); in the data set with Haemophilus influenzae [2], 0.78 µg/mL (≈ 1.04 µM); against Staphylococcus aureus [5] it was 0.1 µg/mL (≈ 0.134 µM); in the data set on Staphylococcus aureus [6], 0.2 µg/mL (≈ 0.267 µM); with Streptococcus pneumoniae [8], 0.025 µg/mL (≈ 0.0334 µM); in the data set with Streptococcus pneumoniae [9], 0.1 µg/mL (≈ 0.134 µM). For the same compound, the MIC was 100 µg/mL (≈ 134 µM) against Streptococcus pneumoniae [10] and above 100 µg/mL against Staphylococcus aureus [11]. Besides, the Survival rate with Mus musculus [17] was 30%; in the data set with Mus musculus [18], 90%.
